The entries come from a sample that favours hits as a whole.
Calb FLC: affects C. albicans growth with fluconazole. growth inhibition, % (test concentration not listed). AID 1979. C. albicans CaCi-2 (fluconazole-resistant clinical isolate) + fluconazole, Alamar Blue growth, 48 h. 0.57% of 300,000 active;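 active = growth inhibition above about 58% in most replicates, limit read from the data, passing the limit was not always enough; inconclusive = exactly half the replicates above a set limit; inactive = most replicates below a set limit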;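 note: all wells also contain fluconazole at 8 µg/ml as a sub-toxic cotreatment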
Lmaj promast: reduces viability of Leishmania major promastigotes. resazurin fluorescence viability. inhibition, % at 10 µM. 9% of 200,000 active. AID 1063; in the data active = inhibition above about 50%;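 note: promastigotes grown with compound for 44 hours at 28 °C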
NALP3 yeast inh: blocks the NALP3 inflammasome reconstituted in yeast | inhibition, % at 10 µM | AID 2825 | Yeast reconstituted NLRP3/ASC/caspase-1, beta-gal luminescence, 24 h | 0.39% of 330,000 active;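 active = inhibition of 50% or more; inactive = inhibition below 50%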
NALP1 yeast inh: NALP1 inhibition; 0.61% of 280,000 active; inhibition, % at 10 µM; S. cerevisiae NALP1/ASC/caspase-1 growth, X-gal OD620, 72 h; in the data active = inhibition mostly above about 24%, no sharp cut-off; inactive = mostly below about 32%
T cruzi repl: blocks replication of Trypanosoma cruzi; T. cruzi beta-gal in NIH3T3, luminescence, 90 h; inhibition, % (no concentration beside the values); 1.4% of 300,000 active; AID 1885;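 active = mean inhibition across valid replicates above about 55%, limit read from the data; inconclusive = mean below that limit but half or more replicates reach it; inactive = mean below it, under half of replicates reach it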;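 note: signal also drops with host cell toxicity which is not excluded here; higher percent means less beta-gal luminescence so fewer parasites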
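Assay system: NIH/3T3 fibroblasts plus reporter T. cruzi. Amount: NIH/3T3 cells, 5,000 per well. Buffer or medium: DMEM, 2% fetal bovine serum. Doses: compound pinned at 50 nL/well, DMSO. Schedule: ≥90 h infection period, 3 h prior cell attachment. Signal: luminescent β-galactosidase signal after 60 min lysis. Read-out: parasite load inhibition, %.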
PolyA inh: inhibitors of polyadenylation in S. cerevisiae; S. cerevisiae SKY197-pL101 polyadenylation reporter, beta-gal luminescence; efflux-impaired pdr1/pdr3 knockout yeast; score 100 = 6 SD above DMSO; activity score, % at 12 µM; 0.02% of 300,000 active;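 active = lowest replicate activity score at least 50, where 100 means six control SD above control mean; inconclusive = lowest score under 50 but half or more replicates reach 50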;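 note: yeast exposed to compound for 9 h at 30 °C; higher score means more reporter readthrough which indicates perturbed polyadenylation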
A number is an active result; . = inactive; ? = inconclusive; / = no result given.

SMILES | Calb FLC | Lmaj promast | NALP3 yeast inh | NALP1 yeast inh | T cruzi repl | PolyA inh
Cc1ccccc1Nc1nnc(SCC(=O)N(C)C2CCS(=O)(=O)C2)s1 (configuration not stated) | . | . | . | . | . | .
CCCCn1c(=N)n(CC(O)COc2cccc(C)c2)c2ccccc21 (configuration not stated) | . | 100.4 | . | . | . | .
NC(=O)CC[C@@H]1NC(=O)[C@@H]2CCCN2C(=O)c2cc([N+](=O)[O-])cc(I)c2NCCC[C@@H](C(N)=O)NC1=O | / | . | . | . | / | /
O=[N+]([O-])c1ccc(C=Nc2ccc(Cl)c([N+](=O)[O-])c2)s1 | / | 100 | . | . | / | /
COc1cc(C(=O)Nc2ccc3c(c2)N(C(=O)CCN(C)C)c2ccccc2CC3)cc(OC)c1OC | . | . | . | . | 78.7 | .
CCN(CCCNC(=O)CN(C)S(=O)(=O)c1cccc2nsnc12)c1cccc(C)c1 | . | . | . | . | . | .
CCc1ccc(-c2cc(C(=O)Nc3c(C)n(C)n(-c4ccccc4)c3=O)c3ccccc3n2)s1 | . | . | . | . | . | .
COCCCn1c(C)nnc1SCC(=O)Nc1ccc(C(C)=O)cc1 | . | / | . | . | . | .
CC1CCC2(CC1)NC(=O)N(CC(=O)Nc1ccc3[nH]c(=O)[nH]c3c1)C2=O (configuration not stated) | / | / | . | / | . | .
COC(=O)c1sc(NC(=O)CSc2nc3cccnc3n2C)nc1C | . | / | . | . | . | .
CC(C)COc1ccc(Cc2cnc(N)nc2N)cc1 | . | 72 | . | . | . | .
C=CC[N+]1(CC#Cc2ccccc2)CCCC1 | . | . | . | . | . | .
CN(C)/C=C(\c1cnc(Cl)s1)S(=O)(=O)c1ccccc1 | . | . | . | . | . | .
O=C(CNC(=O)c1ccco1)NCC(=O)OCC(=O)c1ccc(Cl)c([N+](=O)[O-])c1 | . | / | . | . | . | .
Cc1nc2ncnn2c(N2CCN(C(c3ccccc3)c3ccccc3)CC2)c1C | . | 68 | . | . | . | .
O=C(CCNc1ccccc1)c1cccc([N+](=O)[O-])c1 | . | 96 | . | . | . | .
Cc1cc(C(=O)Nc2ccc(F)cc2)c2ccccc2n1 | . | / | . | . | . | .
CC(C)SC1=NC(C)(C)C=C(/C=C/c2c(Cl)cccc2Cl)N1 | . | 100 | . | . | . | .
CCn1cc(CNCc2cn(-c3ccccc3C)nc2-c2ccc(OC)c(F)c2)cn1 | . | . | . | . | . | .
Cc1nnsc1C(=O)N/N=C/c1ccccc1 | . | . | . | . | . | .
CCC(C)NCCOc1ccc(C)cc1[N+](=O)[O-] (configuration not stated) | . | . | / | . | . | .
O=C(COc1ccccc1[N+](=O)[O-])N(C1CCCCC1)C1CCS(=O)(=O)C1 (configuration not stated) | . | / | . | / | . | .
COc1ccc(CN2C(=O)CCCc3ccccc32)cc1 | . | . | . | . | . | .
O=[N+]([O-])c1cc(S(=O)(=O)N2CCCCCC2)ccc1F | / | . | / | 78.6 | / | /
Cc1ccc(S(=O)(=O)/N=C2\SC(CC(=O)Nc3ccc(F)cc3)C(=O)N2c2ccccc2)cc1 (configuration not stated) | . | 63 | . | . | . | .
SMILES | Calb FLC | Lmaj promast | NALP3 yeast inh | NALP1 yeast inh | T cruzi repl | PolyA inh
C=C1C(=O)[C@@]23[C@H](O)C[C@@H]4C(C)(C)CC[C@H](O)[C@@]4(C)[C@@H]2CC[C@@H]1[C@H]3O | . | 100 | . | . | . | .
CN(C)c1ccc(N2C(=O)CC(Sc3ccccc3C(=O)O)C2=O)cc1 (configuration not stated) | . | . | . | 52 | . | .
O=S(=O)(c1cccc(C(F)(F)F)c1)N1CCN(C(=S)NC2CC2)CC1 | . | 55 | . | . | . | .
Nc1c(Cl)ncnc1N/N=C/c1ccc2ccccc2n1 | / | 100 | / | . | / | /
O=c1c2c(n3nnnc3n1-c1ccccc1)-c1ccccc1CC21CCCC1 | . | . | . | . | . | .
CCCN1CCC(NC(=O)Nc2cccc3ccccc23)CC1 | . | / | . | . | . | .
CC(C(=O)N1CCc2ccccc2C1)N(c1ccccc1)S(C)(=O)=O (configuration not stated) | . | / | . | . | . | .
COC(CNC(=O)c1cccc2c1C(=O)N(Cc1cccnc1)C2)OC | . | . | . | 41 | . | .

Screening data deposited in PubChem BioAssay by several laboratories.
